The subject of data set [1] is Human immunodeficiency virus 1. The experiment in a line: Antiviral activity against HIV1 3B infected in human MT4 cells assessed as protection against virus-induced cytopathic effect incubated for 5 days by MTT assay. The class given is functional, organism-based. As to conditions: Human immunodeficiency virus 1, 3B, MT4, 120 h. For orientation: Protection from cytopathic effect is a common read-out in antiviral testing.

The test system of data set [2] is Human immunodeficiency virus 1. Nature of the data set: Antiviral activity against NNRTI-resistant HIV1 RES056 containing reverse transcriptase K103N+Y181C mutant infected in human MT4 cells assessed as protection against virus-induced cytopathic effect incubated for 5 days by MTT assay. Conditions: Human immunodeficiency virus 1, RES056, MT4, 120 h. The data set is classed as functional, organism-based.

Data set [3] concerns Human immunodeficiency virus 1. Nature of the data set: Antiviral activity against HIV1 containing reverse transcriptase L100I mutant infected in human MT4 cells assessed as protection against virus-induced cytopathic effect incubated for 5 days by MTT assay. The class given is functional, organism-based. Conditions: Human immunodeficiency virus 1, MT4, 120 h.
The nature of data set [4]: Toxicity in Kunming mouse assessed as induction of poisoning symptoms at 2000 mg/kg, po administered as single dose measured during 7 days post dose. The data set is classed as organism-based. As to conditions: in vivo, 168 h. The essentials:
(§1)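 Kunming mice received a single oral 2000 mg/kg dose and were followed for 7 days alongside an untreated control group. Mortality, poisoning symptoms and behaviour were recorded, and relative body-weight change was tracked.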

Data set [5] can be described thus: Tmax in Kunming mouse at 10 mg/kg, po by LC-MS/MS analysis. The class given is ADME, organism-based. As to conditions: in vivo. The essentials:
(§2)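 Single dose, intravenous at 2 mg/kg or oral at 10 mg/kg, in Wistar rats and Kunming mice.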

The nature of data set [6]: Toxicity in Kunming mouse assessed as induction of mortality at 2000 mg/kg, po administered as single dose measured during 7 days post dose. The class given is organism-based. Conditions: in vivo, 168 h. An outline of the steps:
as §1

Data set [7] can be described thus: Tmax in Wistar rat at 2 mg/kg, iv by LC-MS/MS analysis. The class given is ADME, organism-based. As to conditions: in vivo. An outline of the steps:
as §2

For data set [8], the system named is Human immunodeficiency virus 1. Nature of the data set: Antiviral activity against HIV1 containing reverse transcriptase K103N mutant infected in human MT4 cells assessed as protection against virus-induced cytopathic effect incubated for 5 days by MTT assay. As to conditions: Human immunodeficiency virus 1, MT4, 120 h. The class given is functional, organism-based.

Data set [9] in a line: Tmax in Wistar rat at 10 mg/kg, po by LC-MS/MS analysis. The class given is ADME, organism-based. As to conditions: in vivo. The essentials:
as §2

The test system of data set [10] is Human immunodeficiency virus 1. Nature of the data set: Antiviral activity against HIV1 containing reverse transcriptase E138K mutant infected in human MT4 cells assessed as protection against virus-induced cytopathic effect incubated for 5 days by MTT assay. The data set is classed as functional, organism-based. Conditions: Human immunodeficiency virus 1, MT4, 120 h.

Data set [11] can be described thus: Tmax in Kunming mouse at 2 mg/kg, iv by LC-MS/MS analysis. The data set is classed as ADME, organism-based. Conditions: in vivo. An outline of the steps:
as §2

Data set [12] addresses Cytochrome P450 2D6 (Homo sapiens, UniProt P10635). The experiment in a line: Inhibition of CYP2D6 in human liver microsomes using dextromethorphan substrate in presence of NADPH incubated for 10 mins. The class given is ADME.
Data set [13] concerns Human immunodeficiency virus 1. The experiment in a line: Antiviral activity against HIV1 containing reverse transcriptase F227L+V106A mutant infected in human MT4 cells assessed as protection against virus-induced cytopathic effect incubated for 5 days by MTT assay. The data set is classed as functional, organism-based. As to conditions: Human immunodeficiency virus 1, MT4, 120 h.

Data set [14] concerns Human immunodeficiency virus 1. The experiment in a line: Antiviral activity against HIV1 containing reverse transcriptase Y181C mutant infected in human MT4 cells assessed as protection against virus-induced cytopathic effect incubated for 5 days by MTT assay. Conditions: Human immunodeficiency virus 1, MT4, 120 h. The class given is functional, organism-based.
For data set [15], the system named is Human immunodeficiency virus 1. Nature of the data set: Antiviral activity against HIV1 containing reverse transcriptase Y188L mutant infected in human MT4 cells assessed as protection against virus-induced cytopathic effect incubated for 5 days by MTT assay. Conditions: Human immunodeficiency virus 1, MT4, 120 h. The class given is functional, organism-based.

Data set [16] in a line: Toxicity in Kunming mouse assessed as induction of body weight changes at 2000 mg/kg, po administered as single dose measured during 7 days post dose. The class given is organism-based. As to conditions: in vivo, 168 h. The essentials:
as §1

Data set [17] in a line: Toxicity in Kunming mouse assessed as induction of abnormal behaviors at 2000 mg/kg, po administered as single dose measured during 7 days post dose. The class given is organism-based. As to conditions: in vivo, 168 h. An outline of the steps:
as §1

The results in this text go back to ChEMBL document CHEMBL4376885 (J Med Chem, 2020).

Cytochrome P450 2D6, sequence (P10635 whole entry): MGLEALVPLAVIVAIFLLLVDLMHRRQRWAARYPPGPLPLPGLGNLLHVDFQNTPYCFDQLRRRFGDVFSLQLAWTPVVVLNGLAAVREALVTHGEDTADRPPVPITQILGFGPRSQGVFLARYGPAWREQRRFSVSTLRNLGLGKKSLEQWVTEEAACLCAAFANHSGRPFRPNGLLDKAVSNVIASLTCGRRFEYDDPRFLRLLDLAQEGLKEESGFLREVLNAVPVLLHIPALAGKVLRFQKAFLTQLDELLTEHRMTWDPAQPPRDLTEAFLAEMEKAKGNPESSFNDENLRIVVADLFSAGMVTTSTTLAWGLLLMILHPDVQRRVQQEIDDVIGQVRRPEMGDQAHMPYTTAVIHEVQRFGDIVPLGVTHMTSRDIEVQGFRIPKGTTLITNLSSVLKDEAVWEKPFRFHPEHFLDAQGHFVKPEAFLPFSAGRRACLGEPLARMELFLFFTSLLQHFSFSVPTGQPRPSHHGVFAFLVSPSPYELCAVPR

As to `Cc1cc(C#N)cc(C)c1Oc1nc(Nc2ccc(C#N)cc2C(F)(F)F)nc2ccsc12`, in data set [1], the EC50 (usually the concentration giving half of the maximal effect) was 896 nM.
For the molecule `Cc1cc(C#N)cc(C)c1Oc1nc(Nc2ccc(C#N)c(F)c2F)nc2ccsc12`, in data set [1], the EC50 came out at 226 nM.
Take `Cc1cc(C#N)cc(C)c1Oc1nc(Nc2ccc(C#N)cc2F)nc2sccc12`: the 50% effective concentration (EC50) in data set [1] was determined as 24 nM.
Consider `Cc1cc(/C=C/C#N)cc(C)c1Oc1nc(Nc2ccc(C#N)cc2F)nc2ccsc12`, for which the EC50 in data set [2] was found to be 561 nM; in data set [1], 6.34 nM.
For `Cc1cc(C#N)cc(C)c1Oc1nc(Nc2ccc(C#N)c(C(F)(F)F)c2)nc2sccc12`, in [1], the concentration giving a half-maximal response (EC50) was 44.9 nM.
With `Cc1cc(C#N)cc(C)c1Oc1nc(Nc2ccc(C#N)c(F)c2)nc2ccccc12`, the EC50 in data set [2] was found to be 148 nM; in data set [1] it was 8.07 nM.
`Cc1cc(C#N)cc(C)c1Oc1nc(Nc2ccc(C#N)cc2F)nc2ccsc12`: in [1], the EC50 came out at 30.4 nM.
`Cc1cc(C#N)cc(C)c1Oc1nc(Nc2ccc(C#N)c(F)c2)nc2ccsc12`: the 50% effective concentration (EC50) came to 50.1 nM in [2] and 6.74 nM in [1].
Consider `Cc1cc(C#N)cc(C)c1Oc1nc(Nc2ccc(C#N)c(F)c2)nc2c1CCC2`, for which the figures for the EC50 in data set [2] and in [1] were 951 nM and 37.7 nM, respectively.
For the molecule `Cc1cc(C#N)cc(C)c1Oc1nc(Nc2ccc(C#N)c(F)c2)nc2cc[nH]c12`, the EC50 in data set [2] worked out at 29.4 nM; in data set [1] it was 2.89 nM.
As to `Cc1cc(C#N)cc(C)c1Oc1cc(Cl)nc(Nc2ccc(C#N)c(F)c2)n1`, the 50% effective concentration (EC50) in data set [2] worked out at 898 nM; in [1], 48.9 nM.
The matching figures for `Cc1cc(C#N)cc(C)c1Oc1nc(Nc2ccc(C#N)c(F)c2)nc2c1SCC2`: 107 nM and 6.31 nM.
The matching figures for `Cc1cc(/C=C/C#N)cc(C)c1Oc1nc(Nc2ccc(C#N)cc2C(F)(F)F)nc2ccsc12`: 48.4 nM and 24.5 nM.
For `Cc1cc(C#N)cc(C)c1Oc1nc(Nc2ccc(C#N)c(F)c2)nc2cccc(F)c12`, in that order: 182 nM and 12.3 nM.
`Cc1cc(C#N)cc(C)c1Oc1nc(Nc2ccc(C#N)c(F)c2)nc2c1COC2`: the concentration giving a half-maximal response (EC50) in data set [2] came out at 274 nM; in data set [1], 2.99 nM.
As for `Cc1cc(C#N)cc(C)c1Oc1nc(Nc2ccc(C#N)cc2)nc(N)c1Br` [ETRAVIRINE], the half-maximal effective concentration (EC50) fell in the range of 32.2 to 37.9 nM in data set [2] and 2.55 to 3.13 nM in data set [1].
Take `Cc1cc(/C=C/C#N)cc(C)c1Oc1nc(Nc2ccc(C#N)c(C(F)(F)F)c2)nc2ccsc12`: in [1], the 50% effective concentration (EC50) is 146 nM.
Regarding `Cc1cc(C#N)cc(C)c1Oc1nc(Nc2ccc(C#N)c(F)c2)nc2ncsc12`, the half-maximal effective concentration (EC50) in data set [2] was 131 nM; in [1], 3 nM.
Regarding `Cc1cc(C#N)cc(C)c1Oc1nc(Nc2ccc(C#N)cc2C(F)(F)F)nc2sccc12`, the EC50 in data set [1] was found to be 1280 nM.
On the same count and under the same terms, the value for `Cc1cc(/C=C/C#N)cc(C)c1Oc1nc(Nc2ccc(C#N)cc2C(F)(F)F)nc2sccc12` was 166 nM.
`Cc1cc(/C=C/C#N)cc(C)c1Oc1nc(Nc2ccc(C#N)c(F)c2)nc2ccsc12`: the EC50 is less than 3.62 nM in [3]; 21.5 nM in [2]; 8.6 nM in data set [1]; less than 3.62 nM in data set [8]; 9.4 nM in data set [10]; 9.28 nM in data set [13]. Also, the EC50 in data set [14] was 8.49 nM; in data set [15], 8.15 nM. The Activity entry in [4], in data set [6], in [16] and in [17] was “Non-Toxic” each time. Besides, the Tmax (commonly the time from dosing to the highest level) in data set [5] was 1 h; in [7] it was 1.98 min; in [9] it was 30 min; in [11], 1.98 min. Further, the half-inhibitory concentration (IC50) (commonly the concentration that inhibits the measured activity by half) in [12] is greater than 50 µM.
On to `Cc1cc(/C=C/C#N)cc(C)c1Oc1nc(Nc2ccc(C#N)c(F)c2)nc2sccc12`, for which the EC50 in [3] was found to be 5.55 nM; in [2], 33.4 nM; in data set [1] it was 7.64 nM; in [8] it was 7.36 nM; in data set [10], 29.7 nM; in data set [13], 32.8 nM. In addition, the EC50 in data set [14] worked out at 26.3 nM; in data set [15] it was 35.7 nM.
In the case of `Cc1cc(C#N)cc(C)c1Oc1nc(Nc2ccc(C#N)c(F)c2)nc2c1CCCC2`, the EC50 was 180 nM in data set [2] and 11.3 nM in [1].
The matching figures for `Cc1cc(/C=C/C#N)cc(C)c1Oc1nc(Nc2ccc(C#N)c(C(F)(F)F)c2)nc2sccc12`: 140 nM and 35.3 nM.
On to `Cc1cc(C#N)cc(C)c1Oc1nc(Nc2ccc(C#N)c(F)c2)nc2c1CSC2`, for which the EC50 in data set [2] was determined as 611 nM; in [1] it was 20.7 nM.
The matching figures for `Cc1cc(/C=C/C#N)cc(C)c1Oc1nc(Nc2ccc(C#N)cc2F)nc2sccc12`: 473 nM and 7.13 nM.
The matching figures for `O=C1Nc2ccc(Cl)cc2[C@@](C#CC2CC2)(C(F)(F)F)O1` [EFAVIRENZ]: 186 to 260 nM and 2.31 to 2.49 nM.
As for `Cc1cc(C#N)cc(C)c1Oc1nc(Nc2ccc(C#N)c(C(F)(F)F)c2)nc2ccsc12`, the EC50 in data set [1] was 29.2 nM.
Turning to `Cc1cc(C#N)cc(C)c1Oc1ccnc(Nc2ccc(C#N)c(F)c2)n1`, the values for the EC50 in [2] and in data set [1] were 388 nM and 6.33 nM, respectively.
The matching figures for `Cc1cc(/C=C/C#N)cc(C)c1Oc1nc(Nc2ccc(C#N)c(F)c2F)nc2sccc12`: 2350 nM and 18.6 nM.
The matching figures for `Cc1cc(C#N)cc(C)c1Oc1nc(Nc2ccc(C#N)c(F)c2)nc2sccc12`: 119 nM and 10.1 nM.
Consider `Cc1cc(C#N)cc(C)c1Oc1nc(Nc2ccc(C#N)c(F)c2)nc2scnc12`, for which the 50% effective concentration (EC50) came to 162 nM in data set [2] and 3.72 nM in [1].
For the molecule `Cc1cc(C#N)cc(C)c1Oc1nc(Nc2ccc(C#N)c(F)c2F)nc2sccc12`, the half-maximal effective concentration (EC50) in data set [1] was 40.3 nM.
`Cc1cc(/C=C/C#N)cc(C)c1Oc1nc(Nc2ccc(C#N)c(F)c2F)nc2ccsc12`: the EC50 was 1090 nM in [2] and 8.92 nM in [1].
